Measured values taken from ChEMBL document CHEMBL1156555, “Synthesis and anti-inflammatory activity of 2-aryloxy methyl oxazolines” (Bioorg Med Chem Lett, 2008).
Blank lines part the entries; values can stand above or below the compound they belong to.

Columns and labels:
Rattus norvegicus [1] = experiment: Antiinflammatory activity in po dosed albino rat assessed as inhibition of carrageenan-induced paw edema administered 30 mins prior to challenge; format: functional
Rattus norvegicus [2] = experiment: Toxic ulcerogenic effect in albino rat assessed as incidence of hyperemia at 200 mg/kg, po; format: toxicity, organism-based; set-up: dose 200 mg/kg, route oral; conditions: in vivo
In short: (§1)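 Rats (200–230 g) in groups of 10 were fasted 24 h, then given the compound orally. They were killed 5 h after dosing. Stomach and small intestine were examined under a microscope for hyperemia, epithelial shedding, petechiae, frank haemorrhage, and erosion or ulceration with or without perforation. Any of these criteria counted as ulcerogenic.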

Rattus norvegicus [3] = experiment: Toxic ulcerogenic effect in albino rat assessed as incidence of hyperemia at 400 mg/kg, po; format: toxicity, organism-based; set-up: dose 400 mg/kg, route oral; conditions: in vivo; in short: as §1
[4] = Acute toxicity in albino rat assessed as mortality after 24 hrs; format: organism-based; conditions: in vivo, read-out: ALD50
In short: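 Albino rats (200–230 g), groups of 10, given test compounds intraperitoneally at several dose levels. Percent mortality per group recorded 24 h after dosing. ALD50 calculated from the mortality data by a previously described method.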

Rattus norvegicus [5] = experiment: Antiinflammatory activity in albino rat assessed as inhibition of carrageenan-induced paw edema at 80 mg/kg, po administered 30 mins prior to challenge relative to control; format: functional
In short: (§2)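 Groups of five rats (200–230 g) were dosed orally. After 30 min, 0.2 ml of 1% carrageenan in 0.9% NaCl was injected subcutaneously into the hind-paw plantar aponeurosis. Paw volume was read by water plethysmometer before and at 3 h. % inhibition = (1 − vt/vc) × 100, using mean relative oedema changes against five carrageenan-only controls.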

Rattus norvegicus [6] = experiment: Toxic ulcerogenic effect in albino rat assessed as incidence of hyperemia at 100 mg/kg, po; format: toxicity, organism-based; set-up: dose 100 mg/kg, route oral; conditions: in vivo; in short: as §1
Rattus norvegicus [7] = experiment: Antiinflammatory activity in albino rat assessed as inhibition of carrageenan-induced paw edema at 20 mg/kg, po administered 30 mins prior to challenge relative to control; format: functional; in short: as §2
Rattus norvegicus [8] = experiment: Toxic ulcerogenic effect in albino rat assessed as incidence of ulcer at 100 mg/kg, po; format: toxicity, organism-based; set-up: dose 100 mg/kg, route oral; conditions: in vivo; in short: as §1
Oryctolagus cuniculus = species on record: Oryctolagus cuniculus; experiment: Inhibition of cyclooxygenase in rabbit colon microsomes assessed as reduction in conversion of arachidonic acid to PGE2 at 10 uM by liquid scintillation spectrometry relative to control
In short: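 Rabbit distal colon mucosa (2–3 g) was homogenized in 0.1 M Tris pH 8.0, and the microsomal pellet was used fresh. Microsomes were incubated with the test agent for 10 min at 37 °C in Tris-HCl pH 8.0 with 2 mM reduced glutathione, L-tryptophan and hematin. Products were separated by isocratic HPLC (150 mM orthophosphoric acid pH 3.5, 30% acetonitrile; UV 214 nm), and PGE2-co-eluting radioactivity was counted by liquid scintillation.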

Rattus norvegicus [9] = experiment: Toxic ulcerogenic effect in albino rat assessed as incidence of ulcer at 200 mg/kg, po; format: toxicity, organism-based; set-up: dose 200 mg/kg, route oral; conditions: in vivo; in short: as §1
Rattus norvegicus [10] = experiment: Antiinflammatory activity in albino rat assessed as inhibition of carrageenan-induced paw edema at 40 mg/kg, po administered 30 mins prior to challenge relative to control; format: functional; in short: as §2
Rattus norvegicus [11] = experiment: Toxic ulcerogenic effect in albino rat assessed as incidence of ulcer at 400 mg/kg, po; format: toxicity, organism-based; set-up: dose 400 mg/kg, route oral; conditions: in vivo; in short: as §1

SMILES: Brc1ccc(OCC2=NCCO2)cc1
- ED50 (Rattus norvegicus [1]): 65.5 mg/kg
- Activity (Rattus norvegicus [2]): 80%
- Activity (Rattus norvegicus [3]): 100%
- LD50 at 24 h [4]: > 1000 mg/kg
- inhibition in vivo at 80 mg/kg (Rattus norvegicus [5]): 60.1%
- Activity (Rattus norvegicus [6]): 60%
- inhibition in vivo at 20 mg/kg (Rattus norvegicus [7]): 35.5%
- Activity (Rattus norvegicus [8]): 5%
- inhibition (Oryctolagus cuniculus): 60%
- Activity (Rattus norvegicus [9]): 10%
- inhibition in vivo at 40 mg/kg (Rattus norvegicus [10]): 48.5%
- Activity (Rattus norvegicus [11]): 15%

SMILES: Fc1ccccc1OCC1=NCCO1
- ED50 (Rattus norvegicus [1]): 76.2 mg/kg
- Activity (Rattus norvegicus [2]): 60%
- Activity (Rattus norvegicus [3]): 80%
- LD50 at 24 h [4]: > 1000 mg/kg
- inhibition in vivo at 80 mg/kg (Rattus norvegicus [5]): 60.1%
- Activity (Rattus norvegicus [6]): 40%
- inhibition in vivo at 20 mg/kg (Rattus norvegicus [7]): 20.6%
- Activity (Rattus norvegicus [8]): 10%
- inhibition (Oryctolagus cuniculus): 65%
- Activity (Rattus norvegicus [9]): 15%
- inhibition in vivo at 40 mg/kg (Rattus norvegicus [10]): 30.5%
- Activity (Rattus norvegicus [11]): 20%

SMILES: O=[N+]([O-])c1cccc(OCC2=NCCO2)c1
- ED50 (Rattus norvegicus [1]): 75.5 mg/kg
- Activity (Rattus norvegicus [2]): 35%
- Activity (Rattus norvegicus [3]): 55%
- LD50 at 24 h [4]: > 1000 mg/kg
- inhibition in vivo at 80 mg/kg (Rattus norvegicus [5]): 46.5%
- Activity (Rattus norvegicus [6]): 20%
- inhibition in vivo at 20 mg/kg (Rattus norvegicus [7]): 15.5%
- Activity (Rattus norvegicus [8]): 45%
- Activity (Rattus norvegicus [9]): 30%
- inhibition in vivo at 40 mg/kg (Rattus norvegicus [10]): 29.4%
- Activity (Rattus norvegicus [11]): 80%

SMILES: O=[N+]([O-])c1ccccc1OCC1=NCCO1
- ED50 (Rattus norvegicus [1]): 70.1 mg/kg
- Activity (Rattus norvegicus [2]): 55%
- Activity (Rattus norvegicus [3]): 90%
- LD50 at 24 h [4]: > 1000 mg/kg
- inhibition in vivo at 80 mg/kg (Rattus norvegicus [5]): 50.5%
- Activity (Rattus norvegicus [6]): 30%
- inhibition in vivo at 20 mg/kg (Rattus norvegicus [7]): 20.5%
- Activity (Rattus norvegicus [8]): 20%
- inhibition (Oryctolagus cuniculus): 30%
- Activity (Rattus norvegicus [9]): 25%
- inhibition in vivo at 40 mg/kg (Rattus norvegicus [10]): 35.5%
- Activity (Rattus norvegicus [11]): 45%

- inhibition (Oryctolagus cuniculus): 65%
SMILES: CC(=O)Oc1ccccc1C(=O)O [ASPIRIN]
- Activity (Rattus norvegicus [2]): 60%
- Activity (Rattus norvegicus [3]): 90%
- inhibition in vivo at 80 mg/kg (Rattus norvegicus [5]): 59.6%
- Activity (Rattus norvegicus [6]): 30%
- inhibition in vivo at 20 mg/kg (Rattus norvegicus [7]): 30.4%
- Activity (Rattus norvegicus [8]): 80%
- Activity (Rattus norvegicus [9]): 90%
- inhibition in vivo at 40 mg/kg (Rattus norvegicus [10]): 35.5%
- Activity (Rattus norvegicus [11]): 90%

SMILES: Cc1ccc(OCC2=NCCO2)c(C)c1
- ED50 (Rattus norvegicus [1]): 57.3 mg/kg
- Activity (Rattus norvegicus [2]): 50%
- Activity (Rattus norvegicus [3]): 75%
- LD50 at 24 h [4]: > 1000 mg/kg
- inhibition in vivo at 80 mg/kg (Rattus norvegicus [5]): 85.5%
- Activity (Rattus norvegicus [6]): 25%
- inhibition in vivo at 20 mg/kg (Rattus norvegicus [7]): 31.4%
- Activity (Rattus norvegicus [8]): 15%
- Activity (Rattus norvegicus [9]): 25%
- inhibition in vivo at 40 mg/kg (Rattus norvegicus [10]): 46.5%
- Activity (Rattus norvegicus [11]): 18%

SMILES: COc1ccc(OCC2=NCCO2)cc1
- ED50 (Rattus norvegicus [1]): 77.2 mg/kg
- Activity (Rattus norvegicus [2]): 70%
- Activity (Rattus norvegicus [3]): 90%
- LD50 at 24 h [4]: > 1000 mg/kg
- inhibition in vivo at 80 mg/kg (Rattus norvegicus [5]): 64.1%
- Activity (Rattus norvegicus [6]): 50%
- inhibition in vivo at 20 mg/kg (Rattus norvegicus [7]): 16.6%
- Activity (Rattus norvegicus [8]): 5%
- inhibition (Oryctolagus cuniculus): 70%
- Activity (Rattus norvegicus [9]): 10%
- inhibition in vivo at 40 mg/kg (Rattus norvegicus [10]): 33.2%
- Activity (Rattus norvegicus [11]): 15%

SMILES: Clc1ccccc1OCC1=NCCO1
- ED50 (Rattus norvegicus [1]): 77.5 mg/kg
- Activity (Rattus norvegicus [2]): 40%
- Activity (Rattus norvegicus [3]): 60%
- LD50 at 24 h [4]: > 1000 mg/kg
- inhibition in vivo at 80 mg/kg (Rattus norvegicus [5]): 45.5%
- Activity (Rattus norvegicus [6]): 20%
- inhibition in vivo at 20 mg/kg (Rattus norvegicus [7]): 13.7%
- Activity (Rattus norvegicus [8]): 40%
- Activity (Rattus norvegicus [9]): 30%
- inhibition in vivo at 40 mg/kg (Rattus norvegicus [10]): 22.2%
- Activity (Rattus norvegicus [11]): 80%
